According to ChEMBL document CHEMBL4330069, “Boosting the efficacy of anti-MRSA β-lactam antibiotics via an easily accessible, non-cytotoxic and orally bioavailable FtsZ inhibitor” (Eur J Med Chem, 2019):
≈ marks a conversion by molar mass, not a printed value.

How the values were obtained:
Type in all cases: functional
[1] = test system: Staphylococcus aureus; test: Antibacterial activity against multidrug-resistant Staphylococcus aureus isolate 2516 by broth microdilution assay
In short: (§1)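 Broth microdilution MIC per CLSI guidelines against clinical MRSA isolates, for β-lactams and test compound alone and in combination. Compounds were dissolved in DMSO. Growth was read by eye, in duplicate. FIC index = FIC(compound) + FIC(drug); synergy defined as FIC index ≤0.5.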

[2] = test system: Staphylococcus aureus; test: Antibacterial activity against multidrug-resistant Staphylococcus aureus isolate 2895 by broth microdilution assay; in short: as §1
[3] = test system: Staphylococcus aureus; test: Antibacterial activity against multidrug-resistant Staphylococcus aureus isolate 254 by broth microdilution assay; in short: as §1
[4] = test system: Staphylococcus aureus; test: Antibacterial activity against multidrug-resistant Staphylococcus aureus isolate 1344 by broth microdilution assay; in short: as §1
[5] = test system: Staphylococcus aureus; test: Antibacterial activity against multidrug-resistant Staphylococcus aureus isolate 231 by broth microdilution assay; in short: as §1
[6] = test system: Staphylococcus aureus; test: Antibacterial activity against multidrug-resistant Staphylococcus aureus isolate 200 by broth microdilution assay; in short: as §1
[7] = test system: Staphylococcus aureus; test: Antibacterial activity against multidrug-resistant Staphylococcus aureus isolate 417 by broth microdilution assay; in short: as §1
[8] = test system: Staphylococcus aureus; test: Antibacterial activity against multidrug-resistant Staphylococcus aureus isolate 3332 by broth microdilution assay; in short: as §1
[9] = test system: Staphylococcus aureus; test: Antibacterial activity against multidrug-resistant Staphylococcus aureus isolate 3267 by broth microdilution assay; in short: as §1
[10] = test system: Staphylococcus aureus; test: Antibacterial activity against multidrug-resistant Staphylococcus aureus isolate 2224 by broth microdilution assay; in short: as §1
[11] = test system: Staphylococcus aureus; test: Antibacterial activity against multidrug-resistant Staphylococcus aureus isolate 85 by broth microdilution assay; in short: as §1
[12] = test system: Staphylococcus aureus; test: Antibacterial activity against multidrug-resistant Staphylococcus aureus isolate 1749 by broth microdilution assay; in short: as §1
[13] = test system: Staphylococcus aureus; test: Antibacterial activity against multidrug-resistant Staphylococcus aureus isolate 2901 by broth microdilution assay; in short: as §1
[14] = test system: Staphylococcus aureus; test: Antibacterial activity against multidrug-resistant Staphylococcus aureus isolate 3411 by broth microdilution assay; in short: as §1
[15] = test system: Staphylococcus aureus; test: Antibacterial activity against multidrug-resistant Staphylococcus aureus isolate 358 by broth microdilution assay; in short: as §1
[16] = test system: Staphylococcus aureus; test: Antibacterial activity against multidrug-resistant Staphylococcus aureus isolate 256 by broth microdilution assay; in short: as §1
[17] = test system: Staphylococcus aureus; test: Antibacterial activity against multidrug-resistant Staphylococcus aureus isolate 757 by broth microdilution assay; in short: as §1
[18] = test system: Staphylococcus aureus; test: Antibacterial activity against multidrug-resistant Staphylococcus aureus isolate 2728 by broth microdilution assay; in short: as §1
[19] = test system: Staphylococcus aureus; test: Antibacterial activity against multidrug-resistant Staphylococcus aureus isolate 2973 by broth microdilution assay; in short: as §1
[20] = test system: Staphylococcus aureus; test: Antibacterial activity against multidrug-resistant Staphylococcus aureus isolate 1717 by broth microdilution assay; in short: as §1
[21] = test system: Staphylococcus aureus; test: Antibacterial activity against multidrug-resistant Staphylococcus aureus isolate 1402 by broth microdilution assay; in short: as §1
[22] = test system: Staphylococcus aureus; test: Antibacterial activity against multidrug-resistant Staphylococcus aureus isolate 2919 by broth microdilution assay; in short: as §1
[23] = test system: Staphylococcus aureus; test: Antibacterial activity against multidrug-resistant Staphylococcus aureus isolate 2490 by broth microdilution assay; in short: as §1
[24] = test system: Staphylococcus aureus; test: Antibacterial activity against multidrug-resistant Staphylococcus aureus isolate 3580 by broth microdilution assay; in short: as §1
[25] = test system: Staphylococcus aureus; test: Antibacterial activity against multidrug-resistant Staphylococcus aureus isolate 3589 by broth microdilution assay; in short: as §1
[26] = test system: Staphylococcus aureus; test: Antibacterial activity against multidrug-resistant Staphylococcus aureus isolate 1449 by broth microdilution assay; in short: as §1
[27] = test system: Staphylococcus aureus; test: Antibacterial activity against multidrug-resistant Staphylococcus aureus isolate 1136 by broth microdilution assay; in short: as §1
[28] = test system: Staphylococcus aureus; test: Antibacterial activity against multidrug-resistant Staphylococcus aureus isolate 774 by broth microdilution assay; in short: as §1

Row | SMILES | MIC [1] [µg/mL] | MIC [2] [µg/mL] | MIC [3] [µg/mL] | MIC [4] [µg/mL] | MIC [5] [µg/mL] | MIC [6] [µg/mL] | MIC [7] [µg/mL] | MIC [8] [µg/mL] | MIC [9] [µg/mL] | MIC [10] [µg/mL] | MIC [11] [µg/mL] | MIC [12] [µg/mL] | MIC [13] [µg/mL] | MIC [14] [µg/mL] | MIC [15] [µg/mL] | MIC [16] [µg/mL] | MIC [17] [µg/mL] | MIC [18] [µg/mL] | MIC [19] [µg/mL] | MIC [20] [µg/mL] | other results
1 | CC1(C)S[C@@H]2[C@H](NC(=O)[C@H](N)c3ccc(O)cc3)C(=O)N2[C@H]1C(=O)O [AMOXICILLIN] | 64 (≈ 175 µM) | 256 (≈ 701 µM) | 128 (≈ 350 µM) | 128 (≈ 350 µM) | 256 (≈ 701 µM) | 512 (≈ 1400 µM) | 512 (≈ 1400 µM) | 64 (≈ 175 µM) | 8 (≈ 21.9 µM) | 512 (≈ 1400 µM) | 256 (≈ 701 µM) | 64 (≈ 175 µM) | 512 (≈ 1400 µM) | 256 (≈ 701 µM) | 256 (≈ 701 µM) | 256 (≈ 701 µM) | 8 (≈ 21.9 µM) | 512 (≈ 1400 µM) | 512 (≈ 1400 µM) | 32 (≈ 87.6 µM) | MIC [21]: 256 µg/mL (≈ 701 µM); MIC [22]: 1020 µg/mL (≈ 2800 µM); MIC [23]: 128 µg/mL (≈ 350 µM); MIC [24]: 256 µg/mL (≈ 701 µM); MIC [25]: 128 µg/mL (≈ 350 µM); MIC [26]: 2 µg/mL (≈ 5.47 µM); MIC [27]: 512 µg/mL (≈ 1400 µM); MIC [28]: 512 µg/mL (≈ 1400 µM)
2 | C[C@@H](O)[C@H]1C(=O)N2C(C(=O)O)=C(S[C@@H]3CN[C@H](C(=O)N(C)C)C3)[C@H](C)[C@H]12 [MEROPENEM] | 16 (≈ 41.7 µM) | 1 (≈ 2.61 µM) | 8 (≈ 20.9 µM) | 16 (≈ 41.7 µM) | 32 (≈ 83.4 µM) | 1 (≈ 2.61 µM) | 64 (≈ 167 µM) | 2 (≈ 5.22 µM) | 2 (≈ 5.22 µM) | 2 (≈ 5.22 µM) | 2 (≈ 5.22 µM) | 0.5 (≈ 1.3 µM) | 1 (≈ 2.61 µM) | 4 (≈ 10.4 µM) | 0.13 (≈ 0.339 µM) | 2 (≈ 5.22 µM) | 4 (≈ 10.4 µM) | 2 (≈ 5.22 µM) | 1 (≈ 2.61 µM) | 1 (≈ 2.61 µM) | MIC [21]: 1 µg/mL (≈ 2.61 µM); MIC [22]: 1 µg/mL (≈ 2.61 µM); MIC [23]: 2 µg/mL (≈ 5.22 µM); MIC [24]: 8 µg/mL (≈ 20.9 µM); MIC [25]: 4 µg/mL (≈ 10.4 µM); MIC [26]: 0.13 µg/mL (≈ 0.339 µM); MIC [27]: 2 µg/mL (≈ 5.22 µM); MIC [28]: 32 µg/mL (≈ 83.4 µM)
3 | COc1cccc(OC)c1C(=O)N[C@@H]1C(=O)N2[C@@H]1SC(C)(C)[C@@H]2C(=O)O [METHICILLIN] | 64 (≈ 168 µM) | 64 (≈ 168 µM) | 1020 (≈ 2690 µM) | 256 (≈ 673 µM) | 1020 (≈ 2690 µM) | 16 (≈ 42.1 µM) | 1020 (≈ 2690 µM) | 128 (≈ 336 µM) | 64 (≈ 168 µM) | 16 (≈ 42.1 µM) | 8 (≈ 21 µM) | 32 (≈ 84.1 µM) | 256 (≈ 673 µM) | 128 (≈ 336 µM) | 16 (≈ 42.1 µM) | 128 (≈ 336 µM) | 64 (≈ 168 µM) | 32 (≈ 84.1 µM) | 16 (≈ 42.1 µM) | 16 (≈ 42.1 µM) | MIC [21]: 32 µg/mL (≈ 84.1 µM); MIC [22]: 32 µg/mL (≈ 84.1 µM); MIC [23]: 1020 µg/mL (≈ 2690 µM); MIC [24]: 16 µg/mL (≈ 42.1 µM); MIC [25]: 256 µg/mL (≈ 673 µM); MIC [26]: 8 µg/mL (≈ 21 µM); MIC [27]: 64 µg/mL (≈ 168 µM); MIC [28]: 16 µg/mL (≈ 42.1 µM)
